Compound activity: PubChem, several laboratories
Rows were chosen to be rich in hits. Some 1.3% of all compounds tested hit in one or more screens of this group.
NSD2 inh: NSD2 histone methyltransferase inhibitors, primary screen, biochemical, AlphaScreen, single concentration, set 2; inhibition, % at 12.5 µM; AID 743445, 2014; NSD2 peptide methylation, 120 min; hit rate 0.54% among 310,000; in the data active = inhibition above about 50%
UCH37 DUB inh: inhibitors of human UCH37 deubiquitinase, primary screen, biochemical, Ub-AMC cleavage, fluorescence; hit rate 0.33% among 330,000; inhibition, % (no concentration beside the values); Ubiquitin carboxyl-terminal hydrolase isozyme L5 (Homo sapiens), Q9Y5K5; purified proteasome/UCH37; AID 588478, 2011;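 active = mean inhibition over replicate wells above about 20%, limit read from the data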;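 note: 0% = compound-free wells with enzyme and 100% = wells lacking proteasome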
Target sequence (Q9Y5K5 whole entry, looked up): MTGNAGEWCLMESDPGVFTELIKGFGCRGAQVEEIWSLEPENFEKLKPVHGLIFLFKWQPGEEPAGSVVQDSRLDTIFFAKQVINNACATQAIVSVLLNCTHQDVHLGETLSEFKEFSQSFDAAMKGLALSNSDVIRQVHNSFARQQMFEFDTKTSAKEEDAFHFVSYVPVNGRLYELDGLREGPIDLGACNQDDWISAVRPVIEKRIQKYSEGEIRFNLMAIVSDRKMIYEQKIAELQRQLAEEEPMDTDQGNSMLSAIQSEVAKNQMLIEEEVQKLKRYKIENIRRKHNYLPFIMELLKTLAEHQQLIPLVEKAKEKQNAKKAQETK
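Material: Human UCH37 enzyme supplied as purified proteasome complex | Schedule: 30 min preincubation with enzyme, 25 min cleavage at room temperature | Detection: AMC fluorescence 355/460 nm | Measure: % inhibition of Ub-AMC cleavage fluorescence | Controls: Wells without proteasome as full block, compound-free enzyme plus substrate as uninhibited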
TDP2 inh: human TDP2 enzyme inhibitors, primary screen, biochemical, epi absorbance, recombinant enzyme. Tyrosyl-DNA phosphodiesterase 2 (Homo sapiens), O95551. T5PNP hydrolysis, p-nitrophenol absorbance 415 nm. inhibition, % at 12.8 µM. hit rate 0.34% among 370,000. AID 720702, 2013;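 active = inhibition above the mean of all tested compounds plus 3 SD, set per campaign, cut at about 25% in these data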;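 note: 0% = DMSO with enzyme and 100% = buffer with substrate but no TDP2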
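Incubation: 2 h at 37 °C; Test system: recombinant human TDP2; Quantity: enzyme 120 nM; Read-out basis: percent inhibition; Medium: 50 mM Tris-HCl pH 7.5 with Mg2+, KCl, DTT, BSA; Repeats: single replicate; Compound: 12.8 µM single point, 1% DMSO; Signal: epi absorbance; Reagent: 5 mM T5PNP chromogenic substrate; Benchmarks: no-enzyme high, DMSO-plus-enzyme low.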
LEDGF integ inh: blockers of LEDGF/p75-dependent integrase strand transfer – biochemical, TR-FRET, high throughput, primary screen. hit rate 0.64% among 370,000. HIV-1 integrase (with human LEDGF/p75). TR-FRET IN-LEDGF/p75 DNA integration, Eu/Cy5. inhibition, % at 3.7 µM;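 active = inhibition above the screen-wide mean plus 3 SD, cut at about 13% in these data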;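 note: signal is the Cy5 over europium emission ratio at 671 and 618 nm; 0% = plate median of compound wells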
Casp6 inh: human caspase-6 inhibitors, primary screen, biochemical, VEID-R110 fluorescence, single point, set 2; hit rate 0.53% among 350,000; inhibition, % at 12.5 µM; AID 686996, 2013; purified caspase-6, Z-VEID-R110 cleavage fluorescence; P55212;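 active = mean inhibition across replicates at least about 35%, with every replicate also reaching that limit, limit read from the data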;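 note: 0% = median of neutral control wells and 100% = no fluorescence left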
Target sequence (P55212 24-179 limits assumed): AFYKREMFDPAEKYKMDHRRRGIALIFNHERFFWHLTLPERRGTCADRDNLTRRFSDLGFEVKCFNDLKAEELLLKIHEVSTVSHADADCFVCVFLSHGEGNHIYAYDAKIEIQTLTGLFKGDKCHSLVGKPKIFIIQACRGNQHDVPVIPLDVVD
Target sequence (P55212 194-293 limits assumed): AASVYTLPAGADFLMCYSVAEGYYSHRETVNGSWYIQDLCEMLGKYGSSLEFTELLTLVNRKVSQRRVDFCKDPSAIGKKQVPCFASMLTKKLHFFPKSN
TDP2 inh conf: human TDP2 enzyme inhibitors, retest, confirmation, biochemical, epi absorbance, recombinant enzyme. shares compounds with TDP2 inh. absorbance read-out. inhibition, % at 12.8 µM. hit rate 22% among 1,100. AID 743263, 2014; in the data active = inhibition above about 25%;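 note: 0% = vehicle with enzyme and 100% = no enzyme buffer only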
* marks the source's active call; other numbers are inactive results; . = not tested or not shown.

SMILES	NSD2 inh	UCH37 DUB inh	TDP2 inh	LEDGF integ inh	Casp6 inh	TDP2 inh conf
Cc1ccc(C)c(NC(=O)c2cnccn2)c1	-1	1	29*	-4	-2	-1
CCCCCCCNc1cccc(C)c1	0	1	-9	-1	-1	.
Cc1nn(-c2ccccc2)c(Cl)c1C1C(C#N)=C(N)Oc2c1c(C)nn2-c1ccccc1 (configuration not stated)	4	4	27*	2	.	9
CN/S(=N\S(=O)(=O)c1ccccc1)c1ccc(C)cc1 (configuration not stated)	.	2	.	.	.	.
Cc1nn(-c2ccccc2)c(C)c1C=NNC(=O)c1cc(C23CC4CC(CC(C4)C2)C3)[nH]n1	.	3	.	.	.	.
CC(=O)N/N=C/c1c(C)[nH]n(-c2ccccc2)c1=O	-2	.	28*	-2	12	-3
COc1ccc(NC(=O)c2ccc(-n3c(C)ccc3C)cc2)c(OC)c1	-1	0	30*	3	1	-9
COc1ccc(-c2cc(C(F)(F)F)n3nc(C(=O)N4CCN5CCCC5C4)cc3n2)cc1OC (configuration not stated)	-3	-1	0	-4	-3	.
O=C1c2nccnc2C(=O)N1c1ccc(C(F)(F)F)cc1	-3	.	28*	-1	4	1
COc1ccc(C2=Nn3c(nnc3-c3ccc(OC)cc3)SC2)cc1	0	7	-1	5	.	.
COc1ccc(CNC(=O)CCCNC(=O)c2ccc(Cl)cc2)cc1OC	-4	0	33*	-5	.	0
CC(=O)Nc1ccc(C2=NN(C)C(=NCc3ccccc3)SC2)cc1	-5	9	29*	7	0	5
CN(C)c1cccc(C(=O)OCC(=O)N(Cc2ccccc2)C2CCS(=O)(=O)C2)c1 (configuration not stated)	-2	-24	38*	6	-3	-11
O=C1NC(=O)/C(=C/c2ccccc2OCc2ccccc2)S1	7	-12	25*	3	4	12
Cc1[nH]n(-c2ccccc2)c(=O)c1/C=N/N1C(=O)c2ccc3c4c(ccc(c24)C1=O)CC3	0	.	28*	2	.	-9
Cc1[nH]n(-c2ccccc2)c(=O)c1/C=N/N(C)c1ccccc1	11	.	42*	5	.	9
O=C(Nc1cccc2ccccc12)c1ccc([N+](=O)[O-])cc1	-3	5	24	-4	-1	.
O=C(NN=C/C=C/c1ccccc1)c1cc2c(ccc3ccccc32)o1	.	-14	.	.	.	.
COc1ccccc1C=NNC(=O)c1[nH]c(C)c(C(=O)NN=Cc2ccccc2OC)c1C	.	11	.	.	.	.
COc1ccc(C=N/N=C2/NC(=O)C(c3ccccc3)(c3ccccc3)S2)cc1	.	9	.	.	.	.
CCN(CC(=O)c1c(N)n(C)c(=O)n(C)c1=O)c1cccc2ccccc12	16	-5	38*	13	.	6
O=C(COC(=O)c1nc(Cl)ccc1Cl)c1ccccc1Cl	-1	3	29*	1	3	0
O=C(Nc1c(-c2ccccc2)[nH][nH]c1=O)c1ccc(Br)cc1	.	.	33*	4	9	16
CCc1n[nH]c(=S)n1N=Cc1ccccc1OCc1ccc(Cl)cc1	.	4	.	.	.	.
Cc1ccc(-n2nc3c(=O)n(CCCC(=O)NCc4ccc(C)o4)nc(C)c3c2C)cc1	2	0	25*	1	-1	0
SMILES	NSD2 inh	UCH37 DUB inh	TDP2 inh	LEDGF integ inh	Casp6 inh	TDP2 inh conf
O=C1C=CC(=O)N1CCCCCCN1C(=O)C=CC1=O	0	3	3	-2	.	.
CSc1n[nH]c(N=Cc2oc(O)c3ccccc23)n1	.	1	.	.	.	.
CCOC(=O)c1ccccc1NC(=S)N1CCC(N2CCCCC2)CC1	2	2	34*	-5	.	3
CCOc1ccc(CN2CCC(C(=O)N3CCN(c4ccccc4F)CC3)CC2)cc1OC	1	4	34*	8	.	0
Cc1nn(CCC#N)c(N)c1C1(O)C(=O)Nc2c(Cl)cc(Cl)cc21 (configuration not stated)	3	2	26*	-1	8	4
O=C(CN1C(=O)S/C(=C\c2ccc(F)cc2)C1=O)Nc1cccc(S(=O)(=O)NCc2ccco2)c1	4	6	27*	-2	3	0
CCCCCNC(=O)C(C1CC1)n1c(=O)c(-c2ccco2)nc2ccccc21 (configuration not stated)	.	.	54*	2	14	-6
Cc1ccc(CN2CCC(N3CC(C)OC(C)C3)CC2)cc1 (configuration not stated)	9	2	25*	0	-12	4
COc1cccc(CC(O)CC2c3c(cc4c(c3OC)OCO4)CCN2C)c1 (configuration not stated)	0	.	-2	1	-2	.
CCOC(=O)C1=C(C)NC2(O)c3ccccc3C(=O)C12O (configuration not stated)	6	13	47*	7	.	25*
Cc1c(N2C(=O)CSC2=NN=Cc2ccc(Cl)cc2)c(=O)n(-c2ccccc2)n1C	.	1	.	.	.	.
COc1ccc(/C=C2/C(=O)N(c3ccccc3)N=C2C)cc1	12	5	.	.	.	.
COc1c2c(cc3c1C(CC(O)Cc1ccccc1)N(C)CC3)OCO2 (configuration not stated)	6	-17	25*	2	-9	-2
COc1cc(C=NNc2ccccc2[N+](=O)[O-])cc(OC)c1O	.	6	.	.	.	.
CCOC(=O)C1CCCN(C(=O)c2cc3c(=O)n(C)c4ccccc4c3n2C)C1 (configuration not stated)	.	6	41*	-1	-1	12
Cc1ccc(-n2nc(C)c3c2OC(N)=C(C#N)C3c2ccccc2F)cc1 (configuration not stated)	-1	2	26*	3	.	-3
Cc1cc(C)n(-c2nc(NCC(C)O)c3c4c(sc3n2)CCCC4)n1 (configuration not stated)	0	-61	-3	-3	.	.
Oc1ccc(C=NNc2ncc(Cl)cc2Cl)cc1	.	1	.	.	.	.
Clc1cc(Br)ccc1OCCOCCN1CCCC1	2	2	15	-2	-10	.
Cc1ccc(N2CCN(N=Cc3c(C)nn(-c4ccccc4)c3Cl)CC2)cc1	.	2	.	.	.	.
O=[N+]([O-])c1ccc(S(=O)(=O)NCC2COc3ccccc3O2)cc1 (configuration not stated)	9	6	25*	7	9	-1
